In ChEMBL document CHEMBL3045952, “Design, synthesis, and fungicidal activity of novel analogues of pyrrolnitrin” (J Agric Food Chem, 2009):
In brackets after ≈: the same amount, converted by molar mass.

Key:
Mycosphaerella arachidis [1] = assay: Fungicidal activity against Mycosphaerella arachidis assessed as mycelium growth inhibition by mycelium growth rate method; format: functional, organism-based
Outline: (§1)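 EC50 was calculated by the […] from in vitro growth-rate inhibition ratios. Inhibition (%) = (D1 − D2)/D1 × 100, taken from mean mycelial diameters of the blank (D1) and the treated plates (D2) once mycelia had grown completely. Fenpiclonil served as control.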

[2] = system: Botryosphaeria berengeriana; assay: Fungicidal activity against Botryosphaeria berengeriana assessed as mycelium growth inhibition at 50 ug/mL by mycelium growth rate method; format: functional; conditions: read-out: GI
Outline: (§2)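 In vitro mycelium growth rate method, with fenpiclonil as control. Compounds were tested at 50, 20 and 10 μg mL-1. Mycelial diameters were measured once the mycelia had grown completely. Inhibition (%) = (D1 − D2)/D1 × 100, where D1 is the mean mycelial diameter in the blank and D2 is the mean diameter with compound.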

Fusarium graminearum [3] = assay: Fungicidal activity against Fusarium graminearum assessed as mycelium growth inhibition at 50 ug/mL by mycelium growth rate method; format: functional; conditions: read-out: GI; outline: as §2
Alternaria solani [4] = assay: Fungicidal activity against Alternaria solani assessed as mycelium growth inhibition by mycelium growth rate method; format: functional, organism-based; outline: as §1
Fusarium graminearum [5] = assay: Fungicidal activity against Fusarium graminearum assessed as mycelium growth inhibition by mycelium growth rate method; format: functional, organism-based; outline: as §1
Alternaria solani [6] = assay: Fungicidal activity against Alternaria solani assessed as mycelium growth inhibition at 50 ug/mL by mycelium growth rate method; format: functional; conditions: read-out: GI; outline: as §2
Mycosphaerella arachidis [7] = assay: Fungicidal activity against Mycosphaerella arachidis assessed as mycelium growth inhibition at 50 ug/mL by mycelium growth rate method; format: functional; conditions: read-out: GI; outline: as §2
[8] = system: Botryosphaeria berengeriana; assay: Fungicidal activity against Botryosphaeria berengeriana assessed as mycelium growth inhibition by mycelium growth rate method; format: functional, organism-based; outline: as §1
Fusarium oxysporum [9] = assay: Fungicidal activity against Fusarium oxysporum assessed as mycelium growth inhibition by mycelium growth rate method; format: functional, organism-based; outline: as §1
Fusarium oxysporum [10] = assay: Fungicidal activity against Fusarium oxysporum assessed as mycelium growth inhibition at 50 ug/mL by mycelium growth rate method; format: functional; conditions: read-out: GI; outline: as §2
Alternaria solani [11] = assay: Fungicidal activity against Alternaria solani assessed as mycelium growth inhibition at 20 ug/mL by mycelium growth rate method; format: functional; conditions: read-out: GI; outline: as §2
Alternaria solani [12] = assay: Fungicidal activity against Alternaria solani assessed as mycelium growth inhibition at 10 ug/mL by mycelium growth rate method; format: functional; conditions: read-out: GI; outline: as §2
Mycosphaerella arachidis [13] = assay: Fungicidal activity against Mycosphaerella arachidis assessed as mycelium growth inhibition at 20 ug/mL by mycelium growth rate method; format: functional; conditions: read-out: GI; outline: as §2
Fusarium graminearum [14] = assay: Fungicidal activity against Fusarium graminearum assessed as mycelium growth inhibition at 10 ug/mL by mycelium growth rate method; format: functional; conditions: read-out: GI; outline: as §2
Fusarium graminearum [15] = assay: Fungicidal activity against Fusarium graminearum assessed as mycelium growth inhibition at 20 ug/mL by mycelium growth rate method; format: functional; conditions: read-out: GI; outline: as §2
Mycosphaerella arachidis [16] = assay: Fungicidal activity against Mycosphaerella arachidis assessed as mycelium growth inhibition at 10 ug/mL by mycelium growth rate method; format: functional; conditions: read-out: GI; outline: as §2
[17] = system: Botryosphaeria berengeriana; assay: Fungicidal activity against Botryosphaeria berengeriana assessed as mycelium growth inhibition at 10 ug/mL by mycelium growth rate method; format: functional; conditions: read-out: GI; outline: as §2
Fusarium oxysporum [18] = assay: Fungicidal activity against Fusarium oxysporum assessed as mycelium growth inhibition at 20 ug/mL by mycelium growth rate method; format: functional; conditions: read-out: GI; outline: as §2
[19] = system: Botryosphaeria berengeriana; assay: Fungicidal activity against Botryosphaeria berengeriana assessed as mycelium growth inhibition at 20 ug/mL by mycelium growth rate method; format: functional; conditions: read-out: GI; outline: as §2
Fusarium oxysporum [20] = assay: Fungicidal activity against Fusarium oxysporum assessed as mycelium growth inhibition at 10 ug/mL by mycelium growth rate method; format: functional; conditions: read-out: GI; outline: as §2

Row | SMILES | EC50 (Mycosphaerella arachidis [1]) [µg/mL] | inhibition of growth at 50 µg/mL [2] [%] | inhibition of growth at 50 µg/mL (Fusarium graminearum [3]) [%] | EC50 (Alternaria solani [4]) [µg/mL] | EC50 (Fusarium graminearum [5]) [µg/mL] | inhibition of growth at 50 µg/mL (Alternaria solani [6]) [%] | inhibition of growth at 50 µg/mL (Mycosphaerella arachidis [7]) [%] | EC50 [8] [µg/mL] | EC50 (Fusarium oxysporum [9]) [µg/mL] | inhibition of growth at 50 µg/mL (Fusarium oxysporum [10]) [%] | inhibition of growth at 20 µg/mL (Alternaria solani [11]) [%] | inhibition of growth at 10 µg/mL (Alternaria solani [12]) [%] | inhibition of growth at 20 µg/mL (Mycosphaerella arachidis [13]) [%] | inhibition of growth at 10 µg/mL (Fusarium graminearum [14]) [%] | inhibition of growth at 20 µg/mL (Fusarium graminearum [15]) [%] | inhibition of growth at 10 µg/mL (Mycosphaerella arachidis [16]) [%] | inhibition of growth at 10 µg/mL [17] [%] | inhibition of growth at 20 µg/mL (Fusarium oxysporum [18]) [%] | inhibition of growth at 20 µg/mL [19] [%] | inhibition of growth at 10 µg/mL (Fusarium oxysporum [20]) [%]
1 | O=[N+]([O-])c1cc([N+](=O)[O-])c(-c2ccsc2)cc1F | 7.16 (≈ 26.7 µM) | 100 | 100 | 25.2 (≈ 94 µM) | 27.5 (≈ 103 µM) | 68 | 100 | 4.41 (≈ 16.4 µM) | 4.42 (≈ 16.5 µM) | 100 | – | – | – | – | – | – | – | – | – | –
2 | O=[N+]([O-])c1cc(-c2ccccc2[N+](=O)[O-])cs1 | – | 20 | 25 | – | – | 22 | 20 | – | – | 0 | 16 | 6 | 16 | 1 | 7 | 8 | 0 | 0 | 9 | 0
3 | O=[N+]([O-])c1cc(-c2ccc(F)cc2[N+](=O)[O-])cs1 | – | 46 | 12 | – | – | 41 | 44 | – | – | 25 | 25 | 6 | 27 | 0 | 0 | 11 | 4 | 17 | 10 | 7
4 | O=[N+]([O-])c1cc(-c2cc(F)ccc2[N+](=O)[O-])cs1 | – | 27 | 16 | – | – | 35 | 33 | – | – | 28 | 16 | 0 | 22 | 0 | 0 | 0 | 0 | 10 | 8 | 0
5 | O=[N+]([O-])c1ccccc1-c1ccsc1 | – | 88 | 65 | – | – | 75 | 18 | – | – | 68 | 30 | 0 | 0 | 13 | 43 | 0 | 20 | 31 | 68 | 12
6 | O=[N+]([O-])c1cc(F)ccc1-c1ccsc1 | – | 80 | 39 | – | – | 55 | 0 | – | – | 75 | 35 | 10 | 0 | 8 | 30 | 0 | 0 | 50 | 20 | 0
7 | O=[N+]([O-])c1ccc(F)cc1-c1ccsc1 | – | 72 | 65 | – | – | 75 | 25 | – | – | 87 | 25 | 5 | 12 | 21 | 43 | 0 | 0 | 50 | 36 | 18
8 | O=[N+]([O-])c1cc(Cl)ccc1-c1ccsc1 | – | 80 | 39 | – | – | 55 | 25 | – | – | 75 | 20 | 0 | 6 | 13 | 21 | 0 | 14 | 43 | 38 | 25
9 | O=[N+]([O-])c1cc(Cl)cc(Cl)c1-c1ccsc1 | – | 82 | 39 | – | – | 60 | 25 | – | – | 87 | 55 | 20 | 18 | 8 | 26 | 0 | 42 | 81 | 72 | 56
10 | O=[N+]([O-])c1cc(F)c(Cl)cc1-c1ccsc1 | – | 80 | 47 | – | – | 60 | 25 | – | – | 87 | 35 | 0 | 18 | 0 | 30 | 0 | 64 | 43 | 74 | 18
11 | O=[N+]([O-])c1c(Cl)c(Cl)cc(Cl)c1-c1ccsc1 | > 50 | 90 | 47 | > 50 | > 50 | 49 | 50 | 36.7 (≈ 119 µM) | > 50 | 36 | – | – | – | – | – | – | – | – | – | –
12 | N#Cc1c[nH]cc1-c1cccc(Cl)c1Cl [FENPICLONIL] | – | 100 | 100 | – | – | 100 | 100 | – | > 50 | 18 | – | – | – | – | – | – | – | – | – | –
